Measured values as given in ChEMBL document CHEMBL1155300, “Substituted 3-(4-(1,3,5-triazin-2-yl)-phenyl)-2-aminopropanoic acids as novel tryptophan hydroxylase inhibitors” (Bioorg Med Chem Lett, 2009).
The source made the active and inactive calls. No cut-off for these calls is given here.

How the values were obtained:
[1] = tested on: Mus musculus; test: Reduction of serotonin level in mouse duodenum at 100 mg/kg, ip bid for 8 days; assay type: functional; parameters: scale not given: the % may be the effect or the level left; details: route intraperitoneal
[2] = tested on: Mus musculus; test: Reduction of serotonin level in mouse blood at 100 mg/kg, po bid for 5 days; assay type: functional; parameters: scale not given: the % may be the effect or the level left
Summary of the method: (§1)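 Mice were dosed at 100 mg/kg twice daily (200 mg/kg/day) for five days, by intraperitoneal injection or oral gavage. 5-HT levels were then measured in blood and intestine (duodenum) and reported as percent decrease.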

[3] = Cmax in C57 albino mouse at 10 mg/kg, po; assay type: ADME, organism-based; parameters: dose 10 mg/kg, route oral; details: in vivo
Summary of the method: (§2)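 Male C57-albino mice were used in two groups. One group received a single 1 mg/kg intravenous injection and the other a 10 mg/kg oral gavage dose. Plasma levels gave clearance and Vss (iv), and Cmax, AUC and oral bioavailability (po).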

[4] = organism: Mus musculus; test: Reduction of serotonin level in mouse brain; assay type: functional, organism-based
[5] = Oral bioavailability in C57 albino mouse at 10 mg/kg; assay type: ADME, organism-based; details: in vivo; summary of the method: as §2
[6] = tested on: Mus musculus; test: Reduction of serotonin level in mouse duodenum at 100 mg/kg, ip bid for 5 days; assay type: functional; parameters: scale not given: the % may be the effect or the level left; details: route intraperitoneal; summary of the method: as §1
[7] = tested on: Mus musculus; test: Reduction of serotonin level in mouse duodenum at 100 mg/kg, po bid for 5 days; assay type: functional; parameters: scale not given: the % may be the effect or the level left; summary of the method: as §1
[8] = tested on: Mus musculus; test: Reduction of serotonin level in mouse blood at 100 mg/kg, ip bid for 8 days; assay type: functional; parameters: scale not given: the % may be the effect or the level left; details: route intraperitoneal
[9] = Volume of distribution at steady state in C57 albino mouse at 1 mg/kg, iv; assay type: ADME, organism-based; parameters: dose 1 mg/kg, route intravenous; details: in vivo, read-out: Vdss; summary of the method: as §2
[10] = tested on: RBL-2H3; test: Inhibition of serotonin biosynthesis in rat RBL2H3 cells after 3 days; assay type: functional, cell-based; details: RBL-2H3, 72 h
Summary of the method: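 Serotonin biosynthesis was measured in rat mastocytoma RBL-2H3 cells. EC50 was taken from inhibition of that biosynthesis.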

[11] = tested on: Mus musculus; test: Reduction of serotonin level in mouse blood at 100 mg/kg, ip bid for 5 days; assay type: functional; parameters: scale not given: the % may be the effect or the level left; details: route intraperitoneal; summary of the method: as §1
[12] = Plasma clearance in C57 albino mouse at 1 mg/kg, iv; assay type: ADME, organism-based; parameters: dose 1 mg/kg, route intravenous; summary of the method: as §2
[13] = tested on: Mus musculus; test: AUC in C57 albino mouse at 10 mg/kg, po; assay type: ADME, organism-based, Plasma; parameters: dose 10 mg/kg, route oral; details: in vivo; summary of the method: as §2
[14] = target: T1, Tryptophan 5-hydroxylase 1 (Homo sapiens, UniProt P17752); test: Inhibition of human recombinant TPH1 by continuous fluorescence assay
T1 sequence (P17752 whole entry): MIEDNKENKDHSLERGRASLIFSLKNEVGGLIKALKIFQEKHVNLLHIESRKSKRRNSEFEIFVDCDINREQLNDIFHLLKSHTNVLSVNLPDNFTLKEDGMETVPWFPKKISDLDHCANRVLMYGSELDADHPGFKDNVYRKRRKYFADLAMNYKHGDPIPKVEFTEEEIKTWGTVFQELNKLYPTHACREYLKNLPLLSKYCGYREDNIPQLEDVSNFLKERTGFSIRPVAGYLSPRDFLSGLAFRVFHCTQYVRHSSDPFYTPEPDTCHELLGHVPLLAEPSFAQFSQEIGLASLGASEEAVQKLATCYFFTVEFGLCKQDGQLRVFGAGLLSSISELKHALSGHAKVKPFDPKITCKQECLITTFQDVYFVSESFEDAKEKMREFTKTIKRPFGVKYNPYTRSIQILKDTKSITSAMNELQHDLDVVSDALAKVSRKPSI
Summary of the method: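 Purified recombinant human TPH1 was tested in a continuous fluorescence assay. IC50 was taken from inhibition of enzyme activity.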

| SMILES | EC50 [10] [nM] | IC50 [14] [nM] | other results |
| --- | --- | --- | --- |
| Cc1ccc(CNc2nc(N)nc(-c3ccc(C[C@H](N)C(=O)O)cc3)n2)cc1C | > 11000 | 100 | – |
| N[C@@H](Cc1ccc(-c2nc(NCc3ccc4ccccc4c3)nc(N3CCOCC3)n2)cc1)C(=O)O | > 40000 | 15600 | – |
| Nc1nc(NCc2ccc(Oc3ccccc3)cc2)nc(-c2ccc(C[C@H](N)C(=O)O)cc2)n1 | 3400 | 150 | – |
| CC(C)C(Nc1nc(N)nc(-c2ccc(C[C@H](N)C(=O)O)cc2)n1)c1ccc2ccccc2c1 (stereo not given in full) | 5700 | 250 | – |
| Nc1nc(NC(c2ccc3ccccc3c2)C(F)(F)F)nc(-c2ccc(C[C@H](N)C(=O)O)cc2)n1 (stereo not given in full) | 6300 | 330 | – |
| CC(C)CC(Nc1nc(N)nc(-c2ccc(C[C@H](N)C(=O)O)cc2)n1)c1ccc2ccccc2c1 (stereo not given in full) | > 11000 | 120 | – |
| Nc1nc(NCc2ccc(C(F)(F)F)cc2)nc(-c2ccc(C[C@H](N)C(=O)O)cc2)n1 | 36000 | 120 | – |
| Nc1nc(NCC2CCCCC2)nc(-c2ccc(C[C@H](N)C(=O)O)cc2)n1 | > 11000 | 120 | – |
| Nc1nc(NCc2ccc(-c3ccc(C(F)(F)F)cc3)cc2)nc(-c2ccc(C[C@H](N)C(=O)O)cc2)n1 | 4100 | 160 | – |
| Nc1nc(NCc2ccccc2)nc(-c2ccc(C[C@H](N)C(=O)O)cc2)n1 | > 11000 | 500 | – |
| CNc1nc(N[C@H](C)c2ccc3ccccc3c2)nc(-c2ccc(C[C@H](N)C(=O)O)cc2)n1 | 10200 | 610 | – |
| Nc1nc(OC(c2ccc3ccccc3c2)C(F)(F)F)nc(-c2ccc(C[C@H](N)C(=O)O)cc2)n1 (stereo not given in full) | 9600 | 320 | – |
| CC(Nc1ncnc(-c2ccc(C[C@H](N)C(=O)O)cc2)n1)c1ccc2ccccc2c1 (stereo not given in full) | 16200 | 190 | – |

Now those with a lower EC50 [10], led by results:

| EC50 [10] [nM] | IC50 [14] [nM] | SMILES | other results |
| --- | --- | --- | --- |
| 2800 | 44 | C[C@H](Nc1nc(N)nc(-c2ccc(C[C@H](N)C(=O)O)cc2)n1)c1ccc2ccccc2c1 | – |
| 2500 | 24 | CC(Nc1nc(N)nc(-c2ccc(C[C@H](N)C(=O)O)cc2)n1)c1ccc(-c2ccccc2)cc1 (stereo not given in full) | – |
| 2300 | 150 | CCC(Nc1nc(N)nc(-c2ccc(C[C@H](N)C(=O)O)cc2)n1)c1ccc2ccccc2c1 (stereo not given in full) | – |
| 2300 | 14 | Cc1ccc(-c2ccc(CNc3nc(N)nc(-c4ccc(C[C@H](N)C(=O)O)cc4)n3)cc2)cc1 | – |
| 2200 | 7 | Nc1nc(NCc2ccccc2-c2ccccc2)nc(-c2ccc(C[C@H](N)C(=O)O)cc2)n1 | – |
| 2100 | – | Nc1nc(NCc2ccc3ccccc3c2)nc(-c2ccc(C[C@H](N)C(=O)O)cc2)n1 | – |
| 1800 | 60 | Nc1nc(NCc2ccc(-c3ccccc3)cc2)nc(-c2ccc(C[C@H](N)C(=O)O)cc2)n1 | – |
| 1700 | 55 | CC(C)(Nc1nc(N)nc(-c2ccc(C[C@H](N)C(=O)O)cc2)n1)c1ccc2ccccc2c1 | – |
| 1400 | 38 | Nc1nc(NCc2cccc(-c3ccccc3)c2)nc(-c2ccc(C[C@H](N)C(=O)O)cc2)n1 | – |
| 820 | 19 | CC(Nc1nc(N)nc(-c2ccc(C[C@H](N)C(=O)O)cc2)n1)C12CC3CC(CC(C3)C1)C2 (stereo not given in full) | – |
| 480 | 50 | C[C@H](c1ccc2ccccc2c1)N(C)c1nc(N)nc(-c2ccc(C[C@H](N)C(=O)O)cc2)n1 | – |
| 300 | – | C[C@@H](Nc1nc(N)nc(-c2ccc(C[C@H](N)C(=O)O)cc2)n1)c1ccc2ccccc2c1 | Activity [1]: 57%; Activity [2]: 17%; Cmax [3]: 500 nM; Activity [4]: inactive; bioavailability [5]: 5%; Activity [6]: 37%; Activity [7]: 38%; Activity [8]: 50%; Vd [9]: 0.5 L/kg; Activity [11]: 26%; clearance [12]: 8.33 mL/min/kg; AUC [13]: 1.6 µM·h |
